The test system of one series is HeLa cells. Description: Washout experiment, residual cell viability. The format is cell-based, human. The settings on record: HeLa cells briefly treated. In short, it runs like this: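 HeLa cells grown in DMEM with 10% FBS, penicillin/streptomycin, 5% CO2. Cells were briefly exposed to the test compound or bortezomib (reversible-inhibitor reference), then washed out; non-washout cultures served as comparison. Viability was read by XTT: seeded at 1,000 cells/well, 4 h with XTT labeling mixture, absorbance at 450 nm. Run in triplicate, mean ± SE.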

The test system of series [1] is poly-ubiquitinated proteins in HeLa cervical cancer cells. The series can be described thus: Immunoblot analysis of poly-ubiquitinated proteins in HeLa cells. The series is classed as cell-based, human. The settings on record: eight hours treatment. In short, it runs like this: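 HeLa cells were grown in DMEM with 10% FBS, penicillin and streptomycin at 5% CO2, then treated for 8 h with or without test compound at several concentrations. Bortezomib served as the positive control. Poly-ubiquitinated proteins were detected by immunoblot, with β-actin as the loading control.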
A general note: In western blotting, separated proteins are transferred to a membrane and probed.

The test system of series [2] is HeLa cervical cancer cells. The series can be described thus: Cellular morphology by phase contrast microscopy. The series is classed as cell-based, human. The note with it: combination of Bortezomib (5nM)+compound 2 (1 µM), 48 hours.
Series [3] has as its system SiHa cervical cancer cells (HPV16+). Description: XTT cell viability assay, SiHa. The format is cell-based, human. The note with it: 48 hours.
Series [4] deals with chymotrypsin-like (CT-like) activity of proteasomes isolated from LCLs. Description: Proteasome chymotrypsin-like activity, fluorogenic substrate Suc-LLVY-AMC. The series is classed as biochemical. The note with it: 10 µM compound. The method in brief: (§1)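 Proteasomes came from lymphoblastoid cells lysed by glass-bead vortexing in Tris pH 7.5, MgCl2, DTT, ATP and sucrose buffer. They were semipurified by centrifugation and 100,000g ultracentrifugation. Preparations were pretreated with test compound for 30 min at 37°C, then assayed 45 min at 37°C with Suc-LLVY-AMC (CT-like), Boc-LRR-AMC (T-like) or Ac-YVAD-AMC (PGPH/caspase-like). Reactions were SDS-quenched and read at ex 380/em 440 nm. Results are % inhibition versus untreated; IC50 is the mean of three determinations.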

For series [5], the system named is HeLa cervical cancer cells. Description: Combination with Bortezomib, XTT viability, isobologram / combination index. The series is classed as cell-based, human. For orientation: Tetrazolium dyes change colour on reduction, which living cells bring about.
For a further series, the system named is Calpain. Description: Residual Calpain activity in HeLa cells. The settings on record: concentrations up to 50 µM. The format is cell-based, human.
For series [6], the system named is Ub-FL reporter in HeLa cervical cancer cells. Description: Ubiquitin-Firefly luciferase. The format is cell-based, human. The settings on record: combination of Bortezomib (5nM) and compound 2 (1µM). In short, it runs like this:
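HeLa cells were transfected with either the Ub-FL reporter (four ubiquitin G76V copies fused N-terminal to firefly luciferase) or the CMV-FL control. They were replated 24 h later at 1×10^4 cells/well and left 18 h to attach. Cells then received bortezomib 5 nM, test compound 1 µM, or both for 6 h. Lysate luciferase was read as RLU, given as % of control, from three independent experiments with SE.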

Series [7] concerns trypsin-like (T-like) activity of proteasomes isolated from LCLs. The series can be described thus: Proteasome trypsin-like activity, fluorogenic substrate Boc-LRR-AMC. The series is classed as biochemical. The settings on record: 10 µM compound. In short, it runs like this:
as §1

Series [8] concerns primary human Keratinocytes. Description: XTT cell viability assay, primary Keratinocytes. The format is cell-based. The note with it: 48 hours.
The next series deals with Cathepsin D (Homo sapiens, UniProt P07339). Description: Residual Cathepsin D activity in HeLa cells. The note with it: concentrations up to 50 µM. The format is cell-based.
Series [9] concerns peptidylglutamyl peptide hydrolyzing-like (PGPH-like) activity of proteasomes isolated from LCLs. The series can be described thus: Proteasome PGPH-like activity, fluorogenic substrate Ac-YVAD-AMC. The series is classed as biochemical. The settings on record: for inhibition of PGPH-like activity of 20S proteasome: 10 µM compound; for IC50: read-out: Isolated enzyme IC50(µM) PGPH-like, proteasomes isolated from LCLs, average of three independent determinations. The method in brief: as §1

Series [10] has as its system ME180 cervical cancer cells (HPV58+). Description: XTT cell viability assay, ME180. The settings on record: 48 hours. The series is classed as cell-based, human.

Cathepsin D, sequence (P07339 65-412): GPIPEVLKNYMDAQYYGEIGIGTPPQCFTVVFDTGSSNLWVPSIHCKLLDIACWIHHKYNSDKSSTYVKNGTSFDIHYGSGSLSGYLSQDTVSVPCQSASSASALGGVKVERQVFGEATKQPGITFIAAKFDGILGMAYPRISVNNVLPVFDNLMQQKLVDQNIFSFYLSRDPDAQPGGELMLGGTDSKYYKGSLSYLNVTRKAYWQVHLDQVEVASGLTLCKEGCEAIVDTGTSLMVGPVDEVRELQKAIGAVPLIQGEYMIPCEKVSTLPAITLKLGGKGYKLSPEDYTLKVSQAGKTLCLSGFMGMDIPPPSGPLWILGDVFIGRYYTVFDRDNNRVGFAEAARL

As to `CC(C)C[C@H](NC(=O)[C@H](Cc1ccccc1)NC(=O)c1cnccn1)B(O)O` [Bortezomib, reference compound], the “cell viability after washout compared to non-washout cultures” value with HeLa cells is given as “partial recovery in cell viability”. In addition, the “levels of poly-ubiquitinated proteins” value in series [1] was “increase”.

On to `O=C1/C(=C/c2ccc(Cl)c(Cl)c2)CN(C(=O)N[C@@H](Cc2ccccc2)C(=O)O)C/C1=C\c1ccc(Cl)c(Cl)c1` [Compound 2], for which the “cell viability after washout compared to non-washout cultures” value in the series on HeLa cells was “partial recovery in cell viability”. The “morphological changes compared to single treatment alone” value in series [2] is given as “greater apoptotis-associated morphological changes”. Also, the “effect on viability of SiHa” value in series [3] is listed as “dose-dependent drop”. The “inhibition of chymotrypsin-like (CT-like) activity of 20S proteasome” value (shortened to “inhibition of chymotrypsin-like”) in series [4] is reported as “nearly fully abrogated”. Further, the “Combination Index (CI)” value in series [5] (Bortezomib 3.95 nmol/L / compound 2 2.5 mM/L) turned out to be 0.6; in series [5] (Bortezomib 6.125 nmol/L / compound 2 1.64 mM/L), 0.6; in series [5] (Bortezomib 7.5 nmol/L / compound 2 1.06 mM/L) it was 0.59. In [5] (checker board dilution series, XTT), the “interaction of the combination with Bortezomib by isobologram analysis” value is “highly synergistic”. In addition, the “inhibitory capacity toward Calpain activity” value with Calpain is reported as “no inhibitory capacity”. Further, the “stabilization of the Ub-FL degron compared to single agents alone” value in series [6] is listed as “significantly enhance the stabilization”. Besides, in [7], the “inhibition of trypsin-like (T-like) activity of 20S proteasome” value (shortened to “inhibition of trypsin-like”) is recorded as “nearly fully abrogated”. In addition, in [8], the “effect on viability of primary human Keratinocytes” value was “minimal effects”. Also, the “inhibitory capacity toward Cathepsin D activity” value on Cathepsin D is “no inhibitory capacity”. Besides, the “inhibition of PGPH-like activity of 20S proteasome” value in [9] is recorded as “nearly fully abrogated”. The “effect on viability of ME180” value in [10] was “dose-dependent drop”.

For the compound `O=C1/C(=C/c2ccc(Cl)c(Cl)c2)CN(C(=O)N[C@@H](Cc2ccc(O)cc2)C(=O)O)C/C1=C\c1ccc(Cl)c(Cl)c1` [Compound 3], the “inhibition of chymotrypsin-like” value in [4] was “partial inhibition”. In series [7], the “inhibition of trypsin-like” value is listed as “partial inhibition”. In series [9], the “inhibition of PGPH-like activity of 20S proteasome” value was “partial inhibition” and the IC50 was above 10 µM.

With `CC(C)C[C@H](NC(=O)N1C/C(=C\c2ccc(Cl)c(Cl)c2)C(=O)/C(=C/c2ccc(Cl)c(Cl)c2)C1)C(=O)O` [Compound 4], in series [4], the “inhibition of chymotrypsin-like” value is “partial inhibition”. For the same compound, in series [7], the “inhibition of trypsin-like” value is on record as “partial inhibition”. Also, in series [9], the “inhibition of PGPH-like activity of 20S proteasome” value is “partial inhibition” and the half-inhibitory concentration (IC50) is above 10 µM.

As for `O=C(O)CC[C@H](NC(=O)N1C/C(=C\c2ccc(Cl)c(Cl)c2)C(=O)/C(=C/c2ccc(Cl)c(Cl)c2)C1)C(=O)O` [Compound 5], the “levels of poly-ubiquitinated proteins” value in series [1] is reported as “no changes”.

As a reminder, the IC50 is the concentration at which inhibition is half-maximal.

The record behind these values is article PMC3204583 (Journal of medicinal chemistry, 2010).
